Measured values as given in ChEMBL document CHEMBL3779834, “Prenylated Acylphloroglucinols with Leishmanicidal Activity from the Fern Elaphoglossum lindbergii” (J Nat Prod, 2016).

What was measured:
Leishmania braziliensis = experiment: Leshmanicidal activity against promastigote stage of Leishmania braziliensis strand M2904 C192 RJA after 72 hrs by XTT-based microplate reader analysis; assay type: functional, organism-based
Outline: (§1)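 Log-phase promastigotes, grown at 26 °C in Schneider's insect medium (pH 6.8) with 10% heat-inactivated FBS, seeded at 1 × 10^6 parasites/mL. Test substances in DMSO at 0.75−100 μg/mL, 72 h at 26 °C. XTT (1 mg/mL) with PMS (0.06 mg/mL) added, further 4 h at 26 °C, OD read at 450 nm. DMSO 1% negative, amphotericin B 0.5 μg/mL positive control. IC50 = 50% viability decrease, mean ± standard error.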

Leishmania amazonensis = experiment: Leshmanicidal activity against promastigote stage of Leishmania amazonensis clone 1 AML MHOM/BR/76/LTB-012 after 72 hrs by XTT-based microplate reader analysis; assay type: functional, organism-based; details: clone 1 AML MHOM/BR/76/LTB-012, 72 h; outline: as §1

| Structure (SMILES) | IC50 (Leishmania braziliensis) | IC50 (Leishmania amazonensis) |
| --- | --- | --- |
| CCCCCC(=O)C1=C(O)[C@@](C)(CC=C(C)C)C(O)=C(Cc2c(O)c3c(c(C(=O)CCC)c2O)OC(C)(C)C=C3)C1=O | 29.9 µM | 52.4 µM |
| CCCCCC(=O)c1c(O)c(CC2=C(O)[C@](C)(CC=C(C)C)C(O)=C(C(=O)CCC)C2=O)c(O)c(CC2=C(O)[C@](C)(CC=C(C)C)C(O)=C(C(=O)CCC)C2=O)c1O | 87.7 µM | > 100 µg/mL |
| CCCCCC(=O)C1=C(O)[C@@](C)(CC=C(C)C)C(O)=C(Cc2c(O)c(CC3=C(O)[C@](C)(CC=C(C)C)C(O)=C(C(=O)CCCCC)C3=O)c(O)c(C(=O)CCC)c2O)C1=O | > 100 µg/mL | > 100 µg/mL |
| CCCC(=O)C1=C(O)[C@@](C)(CC=C(C)C)C(O)=C(Cc2c(O)c3c(c(C(=O)CCC)c2O)OC(C)(C)C=C3)C1=O | 13.6 µM | 16.3 µM |
| CCCCCC(=O)C1=C(O)[C@@](C)(CC=C(C)C)C(O)=C(Cc2c(O)c(CC=C(C)C)c(OC)c(C(=O)CCCCC)c2O)C1=O | 66.5 µM | 151 µM |
| C[C@@H]1[C@H](O)[C@@H](C)/C=C/C=C/C=C/C=C/C=C/C=C/C=C/[C@H](O[C@@H]2O[C@H](C)[C@@H](O)[C@H](N)[C@@H]2O)C[C@@H]2O[C@](O)(C[C@@H](O)C[C@@H](O)[C@H](O)CC[C@@H](O)C[C@@H](O)CC(=O)O[C@H]1C)C[C@H](O)[C@H]2C(=O)O [AMPHOTERICIN B] | 0.12 µM | 0.11 µM |
